Assay results of several laboratories.
Compare with care: the assays were run in different laboratories.
Target: Mitogen-activated protein kinase kinase kinase kinase 4 (MAP4K4, Homo sapiens, UniProt O95819)

SMILES	test	conditions	measurement	value
COc1ncccc1-c1cnn2ccc(N3CCN(C(=O)OC(C)C)CC3)nc12	binding, competition with immobilised ligand	1 µM	remaining binding	83%
Cn1cc(-c2cc(F)cc(N3CCn4c(cc5c4CCCC5)C3=O)c2CO)cc(Nc2ccc(N3CCN(C4COC4)CC3)cn2)c1=O	enzyme activity, inhibitor	0.1 µM	inhibition	23%
O=c1[nH]c2ccccc2n1C1CCN(Cc2ccc(-c3[nH]c4cc5ncnc5cc4nc3-c3ccccc3)cc2)CC1	cell-free assay	0.5 µM	remaining signal	99.5%
Cc1nn(C)cc1-c1nc2c(N3CCN(Cc4ccc(Cl)cc4)CC3)c(Cl)cnc2[nH]1	binding, competition with immobilised ligand	1 µM	remaining binding	88%
Nc1ncc(-c2nc(N3CCOCC3)nc(N3CCOCC3)n2)c(C(F)F)n1	binding, competition with immobilised ligand	10 µM	remaining binding	100%
Cn1cncc1[C@](O)(COc1ccc(C#N)cc1-c1ccc(OC(F)(F)F)cc1)c1ccc(C#N)cc1	cell-free assay, competition with immobilised ligand	1 µM	remaining binding	100%
CC(C)(C)c1cc(C=C(C#N)C#N)cc(Br)c1O	enzyme activity, inhibitor	0.5 µM	remaining activity	96.2%
Cn1cc(-c2cccc(N3CCc4c(sc5c4CC(C)(C)C5)C3=O)c2CO)cc(Nc2ccncn2)c1=O	enzyme activity, inhibitor	1 µM	inhibition	4%
N#CC1(c2ccccn2)CCN(Cc2cc(C(=O)O)c(=O)n3ccccc23)CC1	cell-free assay, competition with immobilised ligand	1 µM	remaining binding	87%
